Data published in ChEMBL document CHEMBL1138454, “Synthesis and SAR of tolylamine 5-HT6 antagonists” (Bioorg Med Chem Lett, 2009).
The source made the active and inactive calls. The calls are words filed in the database; no cut-off is given here.

How the values were obtained:
Rattus norvegicus [1] = experiment: Reversal of natural forgetting activity in rat assessed as familiar object recognition at 3 mg/kg, ip after 24 hrs; type: functional, organism-based; design: dose 3 mg/kg
Rattus norvegicus [2] = experiment: Reversal of natural forgetting activity in rat assessed as familiar object recognition at 10 mg/kg, ip after 24 hrs; type: functional, organism-based; design: dose 10 mg/kg
[3] = Bioavailability in rat; type: ADME, organism-based; conditions: in vivo
[4] = Clearance in rat; type: ADME, organism-based; conditions: in vivo
[5] = Volume of distribution at steady state in rat; type: ADME, organism-based; conditions: in vivo, read-out: Vdss
[6] = Half life in po dosed rat plasma; type: ADME, organism-based
Procedure, shortened: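 Rat pharmacokinetics; plasma half-life derived from the PO dosing arm.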

[7] = Ratio of drug level in rat brain to plasma; conditions: brain and plasma
[8] = biological target: 5-hydroxytryptamine receptor 6 (Rattus norvegicus) (UniProt P31388); experiment: Agonist activity at rat recombinant 5HT6 receptor assessed as increase in 5-HT-stimulated cAMP level at 1 uM by ELISA; type: functional
Chain of 5-hydroxytryptamine receptor 6 (Rattus norvegicus) (P31388 whole entry): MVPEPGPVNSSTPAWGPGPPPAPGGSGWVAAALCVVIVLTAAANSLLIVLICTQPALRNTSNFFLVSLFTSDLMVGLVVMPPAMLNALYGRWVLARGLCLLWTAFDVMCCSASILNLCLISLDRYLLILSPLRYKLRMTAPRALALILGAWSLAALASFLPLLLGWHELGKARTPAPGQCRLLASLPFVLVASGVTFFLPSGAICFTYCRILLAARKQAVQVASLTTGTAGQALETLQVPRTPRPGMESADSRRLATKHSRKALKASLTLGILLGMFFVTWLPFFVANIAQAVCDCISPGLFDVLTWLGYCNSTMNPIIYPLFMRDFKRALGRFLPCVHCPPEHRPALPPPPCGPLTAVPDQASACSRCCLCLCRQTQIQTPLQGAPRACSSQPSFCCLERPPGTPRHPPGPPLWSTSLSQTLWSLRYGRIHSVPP
Procedure, shortened: (§1)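 cAMP accumulation measured by ELISA in cells expressing recombinant rat 5-HT6 receptor. Compound tested alone, without 5-HT, at 1, 3 and 10 µM to look for stimulation. 5-HT used as the stimulating reference.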

[9] = biological target: 5-hydroxytryptamine receptor 6 (Rattus norvegicus) (UniProt P31388); experiment: Agonist activity at rat recombinant 5HT6 receptor assessed as increase in 5-HT-stimulated cAMP level at 3 uM by ELISA; type: functional; procedure, shortened: as §1
[10] = biological target: 5-hydroxytryptamine receptor 6 (Rattus norvegicus) (UniProt P31388); experiment: Agonist activity at rat recombinant 5HT6 receptor assessed as increase in 5-HT-stimulated cAMP level at 10 uM by ELISA; type: functional; procedure, shortened: as §1
[11] = biological target: 5-hydroxytryptamine receptor 6 (Rattus norvegicus) (UniProt P31388); experiment: Antagonist activity at rat recombinant 5HT6 receptor assessed as inhibition of 5-HT-stimulated cAMP level by ELISA; type: functional
Procedure, shortened: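 Cells expressing recombinant rat 5-HT6 receptor were stimulated with 5-HT. Inhibition of the 5-HT-stimulated cAMP accumulation was read by ELISA and expressed as a Kb.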

[12] = biological target: T1, 5-hydroxytryptamine receptor 1A (Homo sapiens, UniProt P08908); experiment: Binding affinity to 5HT1A receptor
T1 sequence (P08908 whole entry): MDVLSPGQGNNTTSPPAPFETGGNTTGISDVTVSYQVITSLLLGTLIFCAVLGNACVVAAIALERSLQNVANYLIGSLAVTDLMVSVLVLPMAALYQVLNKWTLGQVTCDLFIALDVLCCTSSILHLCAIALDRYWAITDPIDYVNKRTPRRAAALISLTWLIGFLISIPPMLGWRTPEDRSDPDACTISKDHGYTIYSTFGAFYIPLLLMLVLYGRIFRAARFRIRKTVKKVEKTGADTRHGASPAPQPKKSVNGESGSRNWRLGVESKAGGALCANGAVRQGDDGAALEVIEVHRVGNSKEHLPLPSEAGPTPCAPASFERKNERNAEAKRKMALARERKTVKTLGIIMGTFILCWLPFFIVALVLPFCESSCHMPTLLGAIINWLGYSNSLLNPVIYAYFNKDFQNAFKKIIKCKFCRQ

[13] = biological target: 5-hydroxytryptamine receptor 2A (Homo sapiens, UniProt P28223); experiment: Binding affinity to 5HT2A receptor
Chain of 5-hydroxytryptamine receptor 2A (P28223 whole entry): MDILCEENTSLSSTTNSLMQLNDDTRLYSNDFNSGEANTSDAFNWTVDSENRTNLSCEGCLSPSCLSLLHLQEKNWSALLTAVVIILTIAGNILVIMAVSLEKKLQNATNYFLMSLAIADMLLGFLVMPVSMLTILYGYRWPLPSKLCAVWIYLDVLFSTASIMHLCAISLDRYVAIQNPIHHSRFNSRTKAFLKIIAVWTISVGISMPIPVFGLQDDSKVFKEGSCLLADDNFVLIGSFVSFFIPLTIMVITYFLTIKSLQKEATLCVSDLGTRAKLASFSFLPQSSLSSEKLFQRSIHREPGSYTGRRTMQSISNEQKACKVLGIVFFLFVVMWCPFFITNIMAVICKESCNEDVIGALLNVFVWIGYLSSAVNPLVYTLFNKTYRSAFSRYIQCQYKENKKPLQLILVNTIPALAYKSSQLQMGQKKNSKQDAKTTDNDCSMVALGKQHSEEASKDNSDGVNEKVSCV

[14] = biological target: T2, 5-hydroxytryptamine receptor 2C (Homo sapiens, UniProt P28335); experiment: Binding affinity to 5HT2C receptor
T2 sequence (P28335 whole entry): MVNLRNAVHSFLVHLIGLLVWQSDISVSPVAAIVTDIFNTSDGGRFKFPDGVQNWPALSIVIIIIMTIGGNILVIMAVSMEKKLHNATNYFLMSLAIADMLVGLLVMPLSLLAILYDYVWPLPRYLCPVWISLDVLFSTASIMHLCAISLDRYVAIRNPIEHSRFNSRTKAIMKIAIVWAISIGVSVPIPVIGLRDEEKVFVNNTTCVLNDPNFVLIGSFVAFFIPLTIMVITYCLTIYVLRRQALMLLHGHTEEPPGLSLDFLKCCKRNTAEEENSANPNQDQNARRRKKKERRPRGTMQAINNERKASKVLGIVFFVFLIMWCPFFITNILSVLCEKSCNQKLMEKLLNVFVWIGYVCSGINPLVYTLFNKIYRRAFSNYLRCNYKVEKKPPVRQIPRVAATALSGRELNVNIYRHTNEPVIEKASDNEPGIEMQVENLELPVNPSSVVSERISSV

Rattus norvegicus [15] = experiment: Reversal of natural forgetting activity in rat assessed as novel object recognition at 3 mg/kg, ip after 24 hrs; type: functional, organism-based; design: dose 3 mg/kg
Rattus norvegicus [16] = experiment: Reversal of natural forgetting activity in rat assessed as novel object recognition at 10 mg/kg, ip after 24 hrs; type: functional, organism-based; design: dose 10 mg/kg

## Cc1c(O[C@@H](C)c2cccc(F)c2)cccc1C1CCNCC1
Rattus norvegicus [1]
  Activity: Active
Rattus norvegicus [2]
  Activity: Active
[3]
  bioavailability: 90%
[4]
  clearance: 66 mL/min/kg
[5]
  Vd: 12 L/kg
[6]
  half-life: 5.9 h
[7]
  Kp: 23
[8]
  Activity: inactive
[9]
  Activity: inactive
[10]
  Activity: inactive
[11]
  Kb: 153 nM
[12]
  IC50: > 1000 nM
[13]
  IC50: > 1000 nM
[14]
  IC50: > 1000 nM
Rattus norvegicus [15]
  Activity: Active
Rattus norvegicus [16]
  Activity: Active
